Source: PubChem BioAssay
MT stabilize HCS: microtubule stabilizers in HeLa cells, primary screen, imaging, high-content imaging; % tubulin-high responders, % at 10 µM; 0.83% of 200,000 active; HeLa tubulin immunostaining HCS, 24 h; share of cells brighter than vehicle mean+2SD; AID 2205, 2009;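 active means plate Z-score above 3 for both tubulin-high and condensed-nucleus cell shares, with cell loss under 80%, at 10 µM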;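 further: anti alpha tubulin signal scored within the nucleus-defined area of each cell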
APP transl inh: inhibitors of APP translation via 5'UTR reporter, primary screen, APP 5'UTR luciferase, SH-SY5Y cells. AID 1285, 2008. SH-SY5Y APP 5'UTR-luciferase reporter, luminescence. 0.82% of 190,000 active. inhibition, % at 2 µM;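 active means inhibition above a set limit, derived from the sample mean plus 3 SD, cut at about 45% in these data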
Lmaj promast: Leishmania major promastigote growth inhibition, primary screen. Leishmania major promastigotes, resazurin fluorescence viability. inhibition, % at 10 µM. 9% of 200,000 active; in the data active means inhibition above about 50%;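 further: promastigotes grown with compound for 44 hours at 28 °C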
bCat nuc transl: modulators of beta-catenin nuclear translocation, primary screen, imaging, HeLa cells, immunofluorescence, high-content; nuclear translocation activity, % at 5 µM; 0.3% of 190,000 active;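 active means nuclear translocation activity above 50% at 5 µM, with a well cell count of 50 or more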;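 further: per-cell ratio of nuclear to cytoplasmic median beta-catenin stain intensity; plate controls were DMSO negative control for no effect and GSK-3 inhibitor IX positive control for full effect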
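Test system: human HeLa cell line; Doses: 5 µM primary, 0.02–20 µM confirmation; Incubation: 24 h compound exposure, 37°C; Detection: beta-catenin immunofluorescence imaging with DAPI; Read-out: beta-catenin nuclear/cytoplasmic ratio, % activation.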
Ba/F3 V617F tox: reduced viability of JAK2V617F-dependent Ba/F3 cells, primary screen, JAK2V617F inhibitor project, cell-based, Ba/F3 EpoR-JAK2V617F, luminescence; ATP luminescence; inhibition, % at 5.6 µM; 1.1% of 220,000 active; AID 1446, 2008;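 active means inhibition above the campaign mean plus 3 SD over all tested compounds, cut at about 24% in these data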;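 further: cytokine-independent growth of Ba/F3 cells driven by EpoR plus mutant JAK2; 0% = DMSO-treated cells and 100% = JAK inhibitor I control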
BaF3 tox: parental Ba/F3 cell viability inhibition, counter-screen for JAK2V617F inhibitor project, murine pro-B, CellTiter-Glo luminescence; CellTiter-Glo ATP luminescence; inhibition, % at 5.6 µM; 1.1% of 220,000 active; AID 1486, 2009;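 active means inhibition above a per-campaign cutoff, the mean inhibition of all tested compounds plus 3 SD, cut at about 27% in these data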;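 further: 0% = DMSO wells and 100% = JAK Inhibitor I control wells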
Numbers without * were called inactive; / = not tested or not shown. The list is not random: actives were taken first. Their share in the collection is about 9.6%.

SMILES	MT stabilize HCS	APP transl inh	Lmaj promast	bCat nuc transl	Ba/F3 V617F tox	BaF3 tox
O=C(Nc1ccc(C2CC2(Cl)Cl)cc1)c1ccccc1Br (centres undefined)	2	-43	83*	0	-1	4
COc1ccc(C(=O)C2CCCN(Cc3ccc4nonc4c3)C2)cc1OC (centres undefined)	3	25	89*	-2	4	0
O=C(Cc1cccc2ccccc12)N/N=C/c1ccc2cccc(O)c2n1	/	/	/	1	1	-3
O=C(Nc1ccccc1Cl)Oc1ccc(-c2ccccc2)cc1	/	/	/	0	5	1
Cc1nonc1C1CCCN1C(=O)c1cc(COc2ccc(F)cc2Cl)on1 (centres undefined)	2	-6	2	0	3	2
COc1cccc2sc(Nc3nnc(-c4ccccc4Cl)o3)nc12	10	85*	97*	6	82*	85*
CC(=O)Nc1cc(C(=O)NCc2ccco2)ccc1Sc1ccc(C)cc1	3	-16	75*	-8	4	8
CCOCCCNC(=O)c1cc2sc(Cl)cc2n1CC	14*	9	-3	/	-4	0
CC(C(=O)NCC1CCCO1)n1cc([N+](=O)[O-])cn1 (centres undefined)	1	-26	-10	-1	1	5
COc1ccccc1C(=O)N1CCC(N2CCN(c3ccccc3)CC2)CC1	/	/	/	1	-1	-3
COC(=O)C(C#N)c1nc2ccccc2nc1N1CCN(Cc2ccc3c(c2)OCO3)CC1 (centres undefined)	/	/	/	2	/	/
O=C(CSc1ncc(C(F)(F)F)cc1Cl)N1CCN(S(=O)(=O)c2ccccc2)CC1	4	-18	20	-5	-3	4
CC1C(O)=C(c2nc3ccccc3[nH]2)C(=N)N1c1ccccc1 (centres undefined)	4	-11	8	-2	-2	3
CCc1nnc(NC(=O)c2ccc(S(=O)(=O)N3CCc4ccccc4C3)cc2)s1	3	-12	-5	-3	-4	1
Nc1nc(NCCCN2CCOCC2)nc(Nc2ccc(F)cc2)c1[N+](=O)[O-]	2	-16	52*	/	1	3
COc1ccc(Cl)cc1NC(=S)NCc1ccc(S(N)(=O)=O)cc1	3	21	0	1	1	4
Cc1cc(N)n2nc(-c3ccccc3)cc2n1	5	-118	55*	1	3	11
CC(C)CN1CCC(=O)N(CCSc2ccc(Br)cc2)CC1	/	/	/	3	/	/
COc1ccc(CCNC(=O)C(=O)NCc2ccc(C)cc2)cc1OC	2	20	-2	-1	-2	2
O=C(Nc1ncc(Cc2ccc(Cl)cc2Cl)s1)c1ccc([N+](=O)[O-])cc1	4	1	53*	-2	1	4
CC1=NOC(=O)/C1=C\c1ccc(-c2ccccc2Br)o1	3	32	99*	-2	7	12
CCN(CC)S(=O)(=O)c1ccc(C)c(NC(=S)Nc2cccc(S(=O)(=O)N3CCCCCC3)c2)c1	3	19	92*	0	1	1
CCN(CC)C(=O)c1c2c(nc3ccccc13)-c1ccccc1CC2	5	5	62*	-1	1	5
CCOC(=O)C1=C(C)C(c2ccccc2OC)NC(=S)N1 (centres undefined)	3	5	-1	1	3	8
O=C1c2ccccc2N2C(=O)c3ccccc3[C@H]2N1c1ccccc1	2	-3	5	/	-1	3
SMILES	MT stabilize HCS	APP transl inh	Lmaj promast	bCat nuc transl	Ba/F3 V617F tox	BaF3 tox
CCOC(=O)C(=NC(C)CC)NNc1ccc(Br)cc1 (centres undefined)	2	5	-11	0	2	4
CCOc1ccccc1-c1cc(C(=O)N/N=C/c2ccc3c(c2)OCO3)c2ccccc2n1	0	1	51*	-2	-2	2
CC(=O)n1cc([C@@H]2C=C(C(=O)N3CCN(Cc4ccccc4)CC3)O[C@H](OCc3ccc(CO)cc3)C2)c2ccccc21	2	21	97*	-2	3	0
O=C(C1=C[C@H](c2csc3ccccc23)C[C@H](OCc2ccc(CO)cc2)O1)N1CCN(Cc2ccc3c(c2)OCO3)CC1	3	10	66*	-2	7	3
Cc1ccc(C)c(CSc2ncccc2C(=O)O)c1	2	9	-7	-2	-2	-1
C=CCNC(=O)COc1ccc(S(=O)(=O)Nc2ccc(OCC)cc2)cc1	3	5	60*	6	-4	-1
COc1ccc(C2SCCN2C(=S)Nc2cccc(C(F)(F)F)c2)cc1 (centres undefined)	5	-3	96*	-3	2	7
COc1ccc(OC)c(NC(=O)c2cccc(S(=O)(=O)N(Cc3ccccc3)c3ccccc3OC)c2)c1	2	2	96*	1	3	0
CCOC(=O)c1[nH]c(C)c(C(=O)N2CCN(c3ccccc3)CC2)c1C	5	20	-3	-1	8	6
CCOc1ccc(N=Nc2c(C)noc2C)cc1	4	-5	-1	/	-1	2
CCc1nnc(NC(=O)C2CCC(CNc3c(N4CCCCC4)c(=O)c3=O)CC2)s1 (centres undefined)	/	/	/	0	-2	-1
CCOC(=O)C1(CCc2ccccc2)CCN(Cc2ccc(O)cc2)CC1	2	1	95*	-2	8	6
Cc1cc(C)nc(N/N=C/c2cn[nH]c2-c2ccc(F)cc2)n1	/	/	/	-1	-3	-1
O=c1c2c3c(sc2n2c(=S)[nH]nc2n1Cc1ccccc1)CN(Cc1ccccc1)CC3	3	-18	24	/	2	7
CCOC(=O)N1CCN(C(=O)CCCn2c(=S)[nH]c3ccsc3c2=O)CC1	4	-4	-8	-1	2	4
Cc1ccc2[nH]c(=O)c(CN(CCCN(C)C)C(=O)Nc3ccc(Cl)cc3)cc2c1	1	-3	90*	0	1	7
O=C(NCCCCc1ccccc1)C1CC(c2ccc(C(F)(F)F)cc2)=NO1 (centres undefined)	/	/	/	0	/	/
Cc1cc(C(=O)CSc2cccc[n+]2[O-])c(C)n1-c1ccc(Br)cc1	4	-30	95*	4	0	2
CCC1=Nc2cc(C(=O)NCCCOC)ccc2Sc2ccccc21	25*	95*	19	/	77*	79*
O=C(NCCNC1CCC(c2ccccc2)CC1)c1ccc(F)cc1 (centres undefined)	5	4	94*	1	2	7
